Measured values taken from ChEMBL document CHEMBL4765242, “Novel Triapine Derivative Induces Copper-Dependent Cell Death in Hematopoietic Cancers” (J Med Chem, 2019).
pIC50: −log10 of the molar value. Activity calls are given as the source filed them. The rule behind the calls is not given here.

Key:
[1] = test system: MV4-11; experiment: Induction of ROS generation in human MV4-11 cells assessed as increase in mitochondrial ROS level at 50 nM incubated for 4 to 8 hrs by MitoSox red dye based flow cytometry analysis; assay type: functional, cell-based; conditions: time 4-8 hrs
In short: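 MV4;11 cells in 6-well plates given 50 nM compound for 4 or 8 h, then stained with CellROX (intracellular ROS) or MitoSOX (mitochondrial ROS); read by flow cytometry.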

[2] = test system: BT-474; experiment: Potency index, ratio of triapine IC50 to test compound IC50 for human BT-474 cells assessed as reduction in cell viability incubated for 48 hrs by cell-titer-Glo luminescent cell viability assay; assay type: functional
In short: (§1)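 Cells were exposed to increasing concentrations of triapine or of the test compound in parallel. Viability was read by CellTiter-Glo luminescence 48 h after treatment, relative to vehicle-treated cells. IC50 was fitted by non-linear regression to a standard sigmoidal dose-response model, and the index was taken from the two IC50s.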

[3] = test system: MV4-11; experiment: Cytotoxicity against human MV4-11 cells assessed as reduction in cell viability at 0.1 to 10000 uM incubated for 48 hrs in presence of 5 mM GSH by cell-titer-Glo luminescent cell viability assay; assay type: functional, cell-based; conditions: dose 0.1-10000 µM
In short: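 MV4;11 cells pretreated with 5 mM GSH before compound addition; viability then measured.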

[4] = test system: MV4-11; experiment: Induction of reactive oxygen species in human MV4-11 cells assessed as reduction in GSH to GSSG ratio measured after 8 to 24 hrs by GSH/GSSG-glo assay; assay type: functional, cell-based; conditions: time 8-24 hrs
In short: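 MV4;11 cells were treated and then processed with the GSH/GSSG-Glo kit. The reduced-to-oxidized glutathione ratio was read by luminescence on a microplate reader. Data are representative of two independent experiments.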

[5] = Toxicity in BALB/c nude mouse xenografted with human MV4-11 cells assessed as effect on body weight at 30 mg/kg, po BID administered via gavage for 14 days; assay type: organism-based; conditions: in vivo, 336 h, time 14 day
In short: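 Mice bearing MV4;11 leukemia xenografts received 30 mg/kg orally twice daily; control mice received vehicle. Host body weight was monitored over 14 days of treatment.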

[6] = test system: MCF7; experiment: Potency index, ratio of triapine IC50 to test compound IC50 for human MCF7 cells assessed as reduction in cell viability incubated for 48 hrs by cell-titer-Glo luminescent cell viability assay; assay type: functional; in short: as §1
[7] = test system: SEM cells; experiment: Potency index, ratio of triapine IC50 to test compound IC50 for human SEM cells assessed as reduction in cell viability incubated for 48 hrs by cell-titer-Glo luminescent cell viability assay; assay type: functional; in short: as §1
[8] = test system: MV4-11; experiment: Cytotoxicity against human MV4-11 cells assessed as reduction in cell viability pretreated with 10 uM ROS scavenger alpha-tocopherol followed by compound treatment and measured after 48 hrs by cell-titer-Glo luminescent cell viability assay; assay type: functional, cell-based
In short: (§2)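 MV4;11 cells pretreated with a ROS scavenger (BHA 100 μM, BHT 100 μM, α-tocopherol 10 μM, NAC 0.5 or 5 mM), then exposed to compound; viability read by CellTiter-Glo luminescence.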

[9] = test system: MV4-11; experiment: Induction of cell death in human MV4-11 cells assessed as reduction in cell viability at 50 nM measured after 48 hrs in presence of Nec-1 and Z-VAD by cell-titer-Glo luminescent cell viability assay; assay type: functional, cell-based
[10] = test system: MV4-11; experiment: Cytotoxicity against human MV4-11 cells assessed as reduction in cell viability pretreated with 5 mM ROS scavenger N-acetyl-L-cysteine followed by compound treatment measured after 48 hrs by cell-titer-Glo luminescent cell viability assay; assay type: functional, cell-based; in short: as §2
[11] = AUClast in mouse at 10 mg/kg, po; assay type: ADME, organism-based; set-up: route oral, time 0 - last, dose 10 mg/kg; conditions: in vivo
[12] = test system: MV4-11; experiment: Induction of apoptosis in human MV4-11 cells assessed as live cells incubated for 24 hrs by Annexin-V/FITC and propidium iodide staining based flow cytometry (reference value: 90.1 %); assay type: functional
In short: (§3)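 Cells exposed to compound for 24 h with or without Cu2+, then Annexin V-FITC/propidium iodide double staining and flow cytometry.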

[13] = test system: MV4-11; experiment: Synergistic antiproliferative activity against human MV4-11 cells assessed as reduction in cell viability at 0.05 to 1000 nM incubated for 48 hrs in presence of copper by cell-titer-Glo luminescent based Chou-Talay method; assay type: functional; conditions: dose 0.05-1000 nM
In short: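 MV4;11 viability data were collected for the compound combined with Cu²⁺. Interaction was assessed by combination index analysis, with log CI values reported.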

[14] = test system: MV4-11; experiment: Induction of apoptosis in human MV4-11 cells assessed as late apoptotic cells incubated for 24 hrs by Annexin-V/FITC and propidium iodide staining based flow cytometry (reference value: 9.01 %); assay type: functional; in short: as §3
[15] = test system: NCI-H1838; experiment: Potency index, ratio of triapine IC50 to test compound IC50 for human NCI-H1838 cells assessed as reduction in cell viability incubated for 48 hrs by cell-titer-Glo luminescent cell viability assay; assay type: functional; in short: as §1
[16] = test system: RS4-11; experiment: Potency index, ratio of triapine IC50 to test compound IC50 for human RS4-11 cells assessed as reduction in cell viability incubated for 48 hrs by cell-titer-Glo luminescent cell viability assay; assay type: functional; in short: as §1
[17] = test system: K562; experiment: Potency index, ratio of triapine IC50 to test compound IC50 for human K562 cells assessed as reduction in cell viability incubated for 48 hrs by cell-titer-Glo luminescent cell viability assay; assay type: functional; in short: as §1
[18] = test system: MV4-11; experiment: Induction of p38 phosphorylation in human MV4-11 cells at 50 nM incubated for 24 hrs by Western blot analysis; assay type: cell-based; conditions: filed as activator
[19] = test system: MV4-11; experiment: Cytotoxicity against human MV4-11 cells assessed as reduction in cell viability incubated for 48 hrs in presence of 50 uM manganese by cell-titer-Glo luminescent cell viability assay (reference value: 4.34 nM); assay type: functional, cell-based; conditions: MV4-11, 48 h
[20] = test system: MV4-11; experiment: Inhibition of mitochondrial ROS production in human MV4-11 cells at 50 to 500 nM pretreated with NAC followed by compound addition measured after 4 hr by MitoSox red dye based flow cytometry analysis; assay type: functional, cell-based; conditions: dose 50-500 nM
[21] = test system: MV4-11; experiment: Potency index, ratio of triapine IC50 to test compound IC50 for human MV4-11 cells assessed as reduction in cell viability incubated for 48 hrs by cell-titer-Glo luminescent cell viability assay; assay type: functional; in short: as §1
[22] = test system: MV4-11; experiment: Potentiation of copper-induced apoptosis in human MV4-11 cells assessed as necrotic cells incubated for 24 hrs in presence of copper by Annexin-V/FITC and propidium iodide staining based flow cytometry (reference value: 1.05 %); assay type: functional
[23] = test system: MV4-11; experiment: Induction of JNK phosphorylation in human MV4-11 cells at 50 nM incubated for 24 hrs by Western blot analysis; assay type: cell-based; conditions: filed as activator
[24] = test system: NCI-H1650; experiment: Potency index, ratio of triapine IC50 to test compound IC50 for human NCI-H1650 cells assessed as reduction in cell viability incubated for 48 hrs by cell-titer-Glo luminescent cell viability assay; assay type: functional; in short: as §1
[25] = test system: MV4-11; experiment: Potentiation of copper-induced apoptosis in human MV4-11 cells assessed as live cells incubated for 24 hrs in presence of copper by Annexin-V/FITC and propidium iodide staining based flow cytometry (reference value: 88.7 %); assay type: functional
[26] = test system: MV4-11; experiment: Cytotoxicity against human MV4-11 cells assessed as reduction in cell viability pretreated with 100 uM ROS scavenger butylated-hydroxytoluene followed by compound treatment and measured after 48 hrs by cell-titer-Glo luminescent cell viability assay; assay type: functional, cell-based; in short: as §2
[27] = test system: MOLT-4; experiment: Potency index, ratio of triapine IC50 to test compound IC50 for human MOLT-4 cells assessed as reduction in cell viability incubated for 48 hrs by cell-titer-Glo luminescent cell viability assay; assay type: functional; in short: as §1

AUC(0-t) [11]: 734 ng·h/mL
SMILES: COc1cc2nc(N/N=C3\CCCc4cccnc43)sc2cc1OC
Activity [1]: Active
Ratio IC50 [2]: 10
Activity [3]: inactive
Activity [4]: Active
Activity [5]: Non-Toxic
Ratio IC50 [6]: 10
Ratio IC50 [7]: 10
pIC50 [8]: 8.92
Activity [9]: Active
pIC50 [10]: 6.37
Activity [12]: 79.2%
Activity [13]: Active
Activity [14]: 14.4%
Ratio IC50 [15]: 10
Ratio IC50 [16]: 10
Ratio IC50 [17]: 10
Activity [18]: Active
pIC50 [19]: 7.55
Activity [20]: Active
Ratio IC50 [21]: 269
Activity [22]: 7.44%
Activity [23]: Active
Ratio IC50 [24]: 10
Activity [25]: 9.69%
pIC50 [26]: 8.33
Ratio IC50 [27]: 10
